According to ChEMBL document CHEMBL1649562, “Emergence of high levels of extended-spectrum-beta-lactamase-producing gram-negative bacilli in the Asia-Pacific region: data from the Study for Monitoring Antimicrobial Resistance Trends (SMART) program, 2007” (2009):
Calls of active or inactive are those of the source.

How the values were obtained:
Pseudomonas aeruginosa [1] = test: Antimicrobial activity against Pseudomonas aeruginosa assessed as percent susceptible isolates by CLSI method; format: functional
Klebsiella pneumoniae [2] = test: Antimicrobial activity against extended spectrum beta-lactamase-expressing Klebsiella pneumoniae assessed as percent susceptible isolates by CLSI method; format: functional
Klebsiella pneumoniae [3] = test: Antimicrobial activity against extended spectrum beta-lactamase-deficient Klebsiella pneumoniae assessed as percent susceptible isolates by CLSI method; format: functional
Klebsiella aerogenes [4] = test: Antimicrobial activity against Enterobacter aerogenes assessed as percent susceptible isolates by CLSI method; format: functional
Escherichia coli [5] = test: Antimicrobial activity against extended spectrum beta-lactamase-expressing Escherichia coli assessed as percent susceptible isolates by CLSI method; format: functional
Klebsiella oxytoca [6] = test: Antimicrobial activity against extended spectrum beta-lactamase-expressing Klebsiella oxytoca assessed as percent susceptible isolates by CLSI method; format: functional
Citrobacter freundii [7] = test: Antimicrobial activity against Citrobacter freundii assessed as percent susceptible isolates by CLSI method; format: functional
Escherichia coli [8] = test: Antimicrobial activity against extended spectrum beta-lactamase-deficient Escherichia coli assessed as percent susceptible isolates by CLSI method; format: functional
Enterobacter cloacae [9] = test: Antimicrobial activity against Enterobacter cloacae assessed as percent susceptible isolates by CLSI method; format: functional
Proteus mirabilis [10] = test: Antimicrobial activity against Proteus mirabilis assessed as percent susceptible isolates by CLSI method; format: functional
Klebsiella oxytoca [11] = test: Antimicrobial activity against extended spectrum beta-lactamase-deficient Klebsiella oxytoca assessed as percent susceptible isolates by CLSI method; format: functional
Klebsiella oxytoca [12] = test: Antimicrobial activity against extended spectrum beta-lactamase-deficient Klebsiella oxytoca assessed as percent susceptible isolates by CLSI method in presence of beta-lactamase inhibitor Sulbactam; format: functional
In short: (§1)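 ESBL status was assigned when the ceftazidime or cefotaxime MIC fell at least eightfold (three doubling dilutions) with clavulanic acid, compared with the drug alone. Isolates were identified locally at each site. MICs came from uniform dehydrated broth microdilution panels under CLSI procedure, with susceptibility by CLSI criteria. Daily QC used E. coli ATCC 25922, K. pneumoniae ATCC 700603 (ESBL-positive) and P. aeruginosa ATCC 27853.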

Klebsiella aerogenes [13] = test: Antimicrobial activity against Enterobacter aerogenes assessed as percent susceptible isolates by CLSI method in presence of beta-lactamase inhibitor Sulbactam; format: functional
In short: (§2)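 Site laboratories identified isolates by their local methods. MICs were read from dehydrated broth microdilution panels, the same panel at all sites, following CLSI procedure. Susceptibility was categorized by CLSI interpretive criteria. QC ran daily at each site with E. coli ATCC 25922, K. pneumoniae ATCC 700603 and P. aeruginosa ATCC 27853.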

Klebsiella oxytoca [14] = test: Antimicrobial activity against extended spectrum beta-lactamase-expressing Klebsiella oxytoca assessed as percent susceptible isolates by CLSI method in presence of beta-lactamase inhibitor Sulbactam; format: functional; in short: as §1
Escherichia coli [15] = test: Antimicrobial activity against extended spectrum beta-lactamase-deficient Escherichia coli assessed as percent susceptible isolates by CLSI method in presence of beta-lactamase inhibitor Sulbactam; format: functional; in short: as §1
Citrobacter freundii [16] = test: Antimicrobial activity against Citrobacter freundii assessed as percent susceptible isolates by CLSI method in presence of beta-lactamase inhibitor Sulbactam; format: functional; in short: as §2
Proteus mirabilis [17] = test: Antimicrobial activity against Proteus mirabilis assessed as percent susceptible isolates by CLSI method in presence of beta-lactamase inhibitor Sulbactam; format: functional; in short: as §2
Klebsiella pneumoniae [18] = test: Antimicrobial activity against extended spectrum beta-lactamase-deficient Klebsiella pneumoniae assessed as percent susceptible isolates by CLSI method in presence of beta-lactamase inhibitor Sulbactam; format: functional; in short: as §1
Klebsiella pneumoniae [19] = test: Antimicrobial activity against extended spectrum beta-lactamase-expressing Klebsiella pneumoniae assessed as percent susceptible isolates by CLSI method in presence of beta-lactamase inhibitor Sulbactam; format: functional; in short: as §1
Enterobacter cloacae [20] = test: Antimicrobial activity against Enterobacter cloacae assessed as percent susceptible isolates by CLSI method in presence of beta-lactamase inhibitor Sulbactam; format: functional; in short: as §2
Escherichia coli [21] = test: Antimicrobial activity against extended spectrum beta-lactamase-expressing Escherichia coli assessed as percent susceptible isolates by CLSI method in presence of beta-lactamase inhibitor Sulbactam; format: functional; in short: as §1
Pseudomonas aeruginosa [22] = test: Antimicrobial activity against Pseudomonas aeruginosa assessed as percent susceptible isolates by CLSI method in presence of beta-lactamase inhibitor Sulbactam; format: functional, organism-based; in short: as §2
Klebsiella aerogenes [23] = test: Antimicrobial activity against Enterobacter aerogenes assessed as percent susceptible isolates by CLSI method in presence of beta-lactamase inhibitor tazobactem; format: functional; in short: as §2
Klebsiella oxytoca [24] = test: Antimicrobial activity against extended spectrum beta-lactamase-expressing Klebsiella oxytoca assessed as percent susceptible isolates by CLSI method in presence of beta-lactamase inhibitor tazobactem; format: functional; in short: as §1
Enterobacter cloacae [25] = test: Antimicrobial activity against Enterobacter cloacae assessed as percent susceptible isolates by CLSI method in presence of beta-lactamase inhibitor tazobactem; format: functional; in short: as §2
Klebsiella pneumoniae [26] = test: Antimicrobial activity against extended spectrum beta-lactamase-deficient Klebsiella pneumoniae assessed as percent susceptible isolates by CLSI method in presence of beta-lactamase inhibitor tazobactem; format: functional; in short: as §1
Pseudomonas aeruginosa [27] = test: Antimicrobial activity against Pseudomonas aeruginosa assessed as percent susceptible isolates by CLSI method in presence of beta-lactamase inhibitor tazobactem; format: functional; in short: as §2
Klebsiella oxytoca [28] = test: Antimicrobial activity against extended spectrum beta-lactamase-deficient Klebsiella oxytoca assessed as percent susceptible isolates by CLSI method in presence of beta-lactamase inhibitor tazobactem; format: functional; in short: as §1
Proteus mirabilis [29] = test: Antimicrobial activity against Proteus mirabilis assessed as percent susceptible isolates by CLSI method in presence of beta-lactamase inhibitor tazobactem; format: functional; in short: as §2
Klebsiella pneumoniae [30] = test: Antimicrobial activity against extended spectrum beta-lactamase-expressing Klebsiella pneumoniae assessed as percent susceptible isolates by CLSI method in presence of beta-lactamase inhibitor tazobactem; format: functional; in short: as §1
Escherichia coli [31] = test: Antimicrobial activity against extended spectrum beta-lactamase-expressing Escherichia coli assessed as percent susceptible isolates by CLSI method in presence of beta-lactamase inhibitor tazobactem; format: functional; in short: as §1
Escherichia coli [32] = test: Antimicrobial activity against extended spectrum beta-lactamase-deficient Escherichia coli assessed as percent susceptible isolates by CLSI method in presence of beta-lactamase inhibitor tazobactem; format: functional; in short: as §1
Citrobacter freundii [33] = test: Antimicrobial activity against Citrobacter freundii assessed as percent susceptible isolates by CLSI method in presence of beta-lactamase inhibitor tazobactem; format: functional; in short: as §2

SMILES | Activity (Pseudomonas aeruginosa [1]) | Activity (Klebsiella pneumoniae [2]) | Activity (Klebsiella pneumoniae [3]) | Activity (Klebsiella aerogenes [4]) | Activity (Escherichia coli [5]) | Activity (Klebsiella oxytoca [6]) | Activity (Citrobacter freundii [7]) | Activity (Escherichia coli [8]) | Activity (Enterobacter cloacae [9]) | Activity (Proteus mirabilis [10]) | Activity (Klebsiella oxytoca [11]) | other results
C[C@@H](O)[C@H]1C(=O)N2C(C(=O)O)=C(S[C@@H]3CN[C@H](C(=O)Nc4cccc(C(=O)O)c4)C3)[C@H](C)[C@H]12 | inactive | 86% | 99% | 97% | 96% | 100% | 98% | 100% | 94% | 100% | 100% | 
NCC[C@H](O)C(=O)N[C@@H]1C[C@H](N)[C@@H](O[C@H]2O[C@H](CN)[C@@H](O)[C@H](O)[C@H]2O)[C@H](O)[C@H]1O[C@H]1O[C@H](CO)[C@@H](O)[C@H](N)[C@H]1O [AMIKACIN] | 85% | 73% | 99% | 83% | 87% | 86% | 84% | 98% | 92% | 92% | 100% | 
CC1(C)S[C@@H]2[C@H](NC(=O)[C@H](N)c3ccccc3)C(=O)N2[C@H]1C(=O)O [AMPICILLIN] |  |  |  |  |  |  |  |  |  |  |  | Activity (Klebsiella oxytoca [12]): 76%; Activity (Klebsiella aerogenes [13]): 31%; Activity (Klebsiella oxytoca [14]): 5%; Activity (Escherichia coli [15]): 43%; Activity (Citrobacter freundii [16]): 37%; Activity (Proteus mirabilis [17]): 72%; Activity (Klebsiella pneumoniae [18]): 76%; Activity (Klebsiella pneumoniae [19]): 6%; Activity (Enterobacter cloacae [20]): 17%; Activity (Escherichia coli [21]): 5%; Activity (Pseudomonas aeruginosa [22]): inactive
CO/N=C(\C(=O)N[C@@H]1C(=O)N2C(C(=O)O)=C(COC(C)=O)CS[C@H]12)c1csc(N)n1 [CEFOTAXIME] | 14% | 9% | 97% | 48% | 5% | 14% | 43% | 97% | 49% | 77% | 97% | 
CO[C@@]1(NC(=O)Cc2cccs2)C(=O)N2C(C(=O)O)=C(COC(N)=O)CS[C@@H]21 [CEFOXITIN] | inactive | 61% | 87% | 22% | 66% | 64% | 16% | 89% | 7% | 95% | 97% | 
CC(C)(O/N=C(\C(=O)N[C@@H]1C(=O)N2C(C(=O)[O-])=C(C[n+]3ccccc3)CS[C@H]12)c1csc(N)n1)C(=O)O [CEFTAZIDIME] | 66% | 20% | 97% | 46% | 29% | 27% | 43% | 95% | 53% | 89% | 97% | 
CO/N=C(\C(=O)N[C@@H]1C(=O)N2C(C(=O)O)=C(CSc3nc(=O)c(O)nn3C)CS[C@H]12)c1csc(N)n1 [CEFTRIAXONE] | 19% | 10% | 97% | 55% | 4% | 9% | 45% | 96% | 48% | 77% | 97% | 
C[C@@H](O)[C@H]1C(=O)N2C(C(=O)O)=C(SCCNC=N)C[C@H]12 [IMIPENEM ANHYDROUS] | 71% | 97% | 100% | 97% | 98% | 100% | 100% | 100% | 98% | 100% | 100% | 
C[C@H]1COc2c(N3CCN(C)CC3)c(F)cc3c(=O)c(C(=O)O)cn1c23.C[C@H]1COc2c(N3CCN(C)CC3)c(F)cc3c(=O)c(C(=O)O)cn1c23.O [LEVOFLOXACIN] | 73% | 43% | 94% | 83% | 21% | 41% | 77% | 72% | 79% | 84% | 97% | 
CCN1CCN(C(=O)N[C@@H](C(=O)N[C@@H]2C(=O)N3[C@@H]2SC(C)(C)[C@@H]3C(=O)O)c2ccccc2)C(=O)C1=O [PIPERACILLIN] |  |  |  |  |  |  |  |  |  |  |  | Activity (Klebsiella aerogenes [23]): 69%; Activity (Klebsiella oxytoca [24]): 68%; Activity (Enterobacter cloacae [25]): 71%; Activity (Klebsiella pneumoniae [26]): 94%; Activity (Pseudomonas aeruginosa [27]): 81%; Activity (Klebsiella oxytoca [28]): 100%; Activity (Proteus mirabilis [29]): 97%; Activity (Klebsiella pneumoniae [30]): 57%; Activity (Escherichia coli [31]): 83%; Activity (Escherichia coli [32]): 94%; Activity (Citrobacter freundii [33]): 71%
